From ChEMBL document CHEMBL1649199 (Antimicrob Agents Chemother, 2009)

Legend:
Plasmodium falciparum [1] = test: Antimicrobial activity against Plasmodium falciparum IMT 9996 harboring Pfcrt, Pfmdr1, Pfmrp, and Pfnhe-1 polymorphisms assessed as growth inhibition after 48 hrs by scintillation counting; format: functional, organism-based; settings: IMT 9996, 48 h
Summary of the method: (§1)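 Sorbitol-synchronized (twice) culture-adapted strains were grown in type A+ human blood in RPMI 1640 with 10% human serum, 25 mM HEPES and 25 mM NaHCO3, at 37°C under 10% O2/5% CO2/85% N2. Rings (>95%) at 0.5% parasitemia and 1.5% hematocrit were exposed to drug, methanol then water, final 0.125–400 nM or 5.3–3,387 nM, with 1 μCi [3H]hypoxanthine for 48 h. IC50 from nonlinear regression versus drug-free controls.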

Plasmodium falciparum [2] = test: Antimicrobial activity against Plasmodium falciparum IMT K4 harboring Pfcrt, Pfmdr1, Pfmrp, and Pfnhe-1 polymorphisms assessed as growth inhibition after 48 hrs by scintillation counting; format: functional, organism-based; settings: IMT K4, 48 h; summary of the method: as §1
Plasmodium falciparum [3] = test: Antimicrobial activity against Plasmodium falciparum 3D7 harboring Pfcrt, Pfmdr1, Pfmrp, and Pfnhe-1 polymorphisms assessed as growth inhibition after 48 hrs by scintillation counting; format: functional, organism-based; settings: 3D7, 48 h; summary of the method: as §1
Plasmodium falciparum [4] = test: Antimicrobial activity against Plasmodium falciparum IMT 16332 harboring Pfcrt, Pfmdr1, Pfmrp, and Pfnhe-1 polymorphisms assessed as growth inhibition after 48 hrs by scintillation counting; format: functional, organism-based; settings: IMT 16332, 48 h; summary of the method: as §1
Plasmodium falciparum [5] = test: Antimicrobial activity against Plasmodium falciparum IMT L1 harboring Pfcrt, Pfmdr1, Pfmrp, and Pfnhe-1 polymorphisms assessed as growth inhibition after 48 hrs by scintillation counting; format: functional, organism-based; settings: IMT L1, 48 h
Summary of the method: (§2)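 Culture-adapted strains in RPMI 1640 with 10% human serum, 25 mM HEPES, 25 mM NaHCO3, type A+ blood, 10% O2/5% CO2/85% N2, 37°C; sorbitol-synchronized twice. Rings >95%, 0.5% parasitemia, 1.5% hematocrit; drug (methanol then water) final 0.125–400 nM or 5.3–3,387 nM. [3H]hypoxanthine 1 μCi/well at time zero, 48 h; freeze-thaw, harvest, scintillation; IC50 versus drug-free control by nonlinear regression of log dose-response.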

Plasmodium falciparum [6] = test: Antimicrobial activity against Plasmodium falciparum IMT 8425 harboring Pfcrt, Pfmdr1, Pfmrp, and Pfnhe-1 polymorphisms assessed as growth inhibition after 48 hrs by scintillation counting; format: functional, organism-based; settings: IMT 8425, 48 h; summary of the method: as §1
Plasmodium falciparum [7] = test: Antimicrobial activity against Plasmodium falciparum IMT 6311 harboring Pfcrt, Pfmdr1, Pfmrp, and Pfnhe-1 polymorphisms assessed as growth inhibition after 48 hrs by scintillation counting; format: functional, organism-based; settings: IMT 6311, 48 h; summary of the method: as §1
Plasmodium falciparum [8] = test: Antimicrobial activity against Plasmodium falciparum IMT 31 harboring Pfcrt, Pfmdr1, Pfmrp, and Pfnhe-1 polymorphisms assessed as growth inhibition after 48 hrs by scintillation counting; format: functional, organism-based; settings: IMT 31, 48 h; summary of the method: as §1
Plasmodium falciparum [9] = test: Antimicrobial activity against Plasmodium falciparum IMT K14 harboring Pfcrt, Pfmdr1, Pfmrp, and Pfnhe-1 polymorphisms assessed as growth inhibition after 48 hrs by scintillation counting; format: functional, organism-based; settings: IMT K14, 48 h; summary of the method: as §1
Plasmodium falciparum [10] = test: Antimicrobial activity against Plasmodium falciparum PA harboring Pfcrt, Pfmdr1, Pfmrp, and Pfnhe-1 polymorphisms assessed as growth inhibition after 48 hrs by scintillation counting; format: functional, organism-based; summary of the method: as §2
Plasmodium falciparum [11] = test: Antimicrobial activity against Plasmodium falciparum IMT 9881 harboring Pfcrt, Pfmdr1, Pfmrp, and Pfnhe-1 polymorphisms assessed as growth inhibition after 48 hrs by scintillation counting; format: functional, organism-based; settings: IMT 9881, 48 h; summary of the method: as §1
Plasmodium falciparum [12] = test: Antimicrobial activity against Plasmodium falciparum IMT Bres harboring Pfcrt, Pfmdr1, Pfmrp, and Pfnhe-1 polymorphisms assessed as growth inhibition after 48 hrs by scintillation counting; format: functional, organism-based; summary of the method: as §1
Plasmodium falciparum [13] = test: Antimicrobial activity against Plasmodium falciparum IMT 10354 harboring Pfcrt, Pfmdr1, Pfmrp, and Pfnhe-1 polymorphisms assessed as growth inhibition after 48 hrs by scintillation counting; format: functional, organism-based; settings: IMT 10354, 48 h; summary of the method: as §1
Plasmodium falciparum [14] = test: Antimicrobial activity against Plasmodium falciparum IMT Vol harboring Pfcrt, Pfmdr1, Pfmrp, and Pfnhe-1 polymorphisms assessed as growth inhibition after 48 hrs by scintillation counting; format: functional, organism-based; summary of the method: as §1
Plasmodium falciparum [15] = test: Antimicrobial activity against Plasmodium falciparum IMT A4 harboring Pfcrt, Pfmdr1, Pfmrp, and Pfnhe-1 polymorphisms assessed as growth inhibition after 48 hrs by scintillation counting; format: functional, organism-based; settings: IMT A4, 48 h; summary of the method: as §2
Plasmodium falciparum [16] = test: Antimicrobial activity against Plasmodium falciparum IMT 10500 harboring Pfcrt, Pfmdr1, Pfmrp, and Pfnhe-1 polymorphisms assessed as growth inhibition after 48 hrs by scintillation counting; format: functional, organism-based; settings: IMT 10500, 48 h; summary of the method: as §1
Plasmodium falciparum [17] = test: Antimicrobial activity against Plasmodium falciparum IMT 10336 harboring Pfcrt, Pfmdr1, Pfmrp, and Pfnhe-1 polymorphisms assessed as growth inhibition after 48 hrs by scintillation counting; format: functional, organism-based; settings: IMT 10336, 48 h; summary of the method: as §1
Plasmodium falciparum [18] = test: Antimicrobial activity against Plasmodium falciparum ms4760-7 assessed as growth inhibition after 48 hrs by scintillation counting; settings: ms4760-7, 48 h
Plasmodium falciparum [19] = test: Antimicrobial activity against Plasmodium falciparum ms4760-6 assessed as growth inhibition after 48 hrs by scintillation counting; settings: ms4760-6, 48 h
Plasmodium falciparum [20] = test: Antimicrobial activity against Plasmodium falciparum IMT K2 harboring Pfcrt, Pfmdr1, Pfmrp, and Pfnhe-1 polymorphisms assessed as growth inhibition after 48 hrs by scintillation counting; format: functional, organism-based; settings: IMT K2, 48 h; summary of the method: as §2
Plasmodium falciparum [21] = test: Antimicrobial activity against Plasmodium falciparum W2 harboring Pfcrt, Pfmdr1, Pfmrp, and Pfnhe-1 polymorphisms assessed as growth inhibition after 48 hrs by scintillation counting; format: functional, organism-based; settings: W2, 48 h; summary of the method: as §1
Plasmodium falciparum [22] = test: Antimicrobial activity against Plasmodium falciparum D6 harboring Pfcrt, Pfmdr1, Pfmrp, and Pfnhe-1 polymorphisms assessed as growth inhibition after 48 hrs by scintillation counting; format: functional, organism-based; settings: D6, 48 h; summary of the method: as §1
Plasmodium falciparum [23] = test: Antimicrobial activity against Plasmodium falciparum FCR3 harboring Pfcrt, Pfmdr1, Pfmrp, and Pfnhe-1 polymorphisms assessed as growth inhibition after 48 hrs by scintillation counting; format: functional, organism-based; settings: FCR3, 48 h; summary of the method: as §1
Plasmodium falciparum [24] = test: Antimicrobial activity against Plasmodium falciparum FCM29 harboring Pfcrt, Pfmdr1, Pfmrp, and Pfnhe-1 polymorphisms assessed as growth inhibition after 48 hrs by scintillation counting; format: functional, organism-based; settings: FCM29, 48 h; summary of the method: as §2
Plasmodium falciparum [25] = test: Antimicrobial activity against Plasmodium falciparum IMT 16116 harboring Pfcrt, Pfmdr1, Pfmrp, and Pfnhe-1 polymorphisms assessed as growth inhibition after 48 hrs by scintillation counting; format: functional, organism-based; settings: IMT 16116, 48 h; summary of the method: as §1

## C=C[C@H]1CN2CC[C@H]1C[C@H]2[C@H](O)c1ccnc2ccc(OC)cc12 [QUININE]
Plasmodium falciparum [1]
  IC50: 1040 nM
Plasmodium falciparum [2]
  IC50: 1030 nM
Plasmodium falciparum [3]
  IC50: 128 nM
Plasmodium falciparum [4]
  IC50: 83 nM
Plasmodium falciparum [5]
  IC50: 575 nM
Plasmodium falciparum [6]
  IC50: 148 nM
Plasmodium falciparum [7]
  IC50: 453 nM
Plasmodium falciparum [8]
  IC50: 371 nM
Plasmodium falciparum [9]
  IC50: 1310 nM
Plasmodium falciparum [10]
  IC50: 625 nM
Plasmodium falciparum [11]
  IC50: 57 nM
Plasmodium falciparum [12]
  IC50: 500 nM
Plasmodium falciparum [13]
  IC50: 58 nM
Plasmodium falciparum [14]
  IC50: 421 nM
Plasmodium falciparum [15]
  IC50: 605 nM
Plasmodium falciparum [16]
  IC50: 210 nM
Plasmodium falciparum [17]
  IC50: 271 nM
Plasmodium falciparum [18]
  IC50: 764 nM
Plasmodium falciparum [19]
  IC50: 582 nM
Plasmodium falciparum [20]
  IC50: 599 nM
Plasmodium falciparum [21]
  IC50: 686 nM
Plasmodium falciparum [22]
  IC50: 62 nM
Plasmodium falciparum [23]
  IC50: 334 nM
Plasmodium falciparum [24]
  IC50: 580 nM
Plasmodium falciparum [25]
  IC50: 204 nM
